Residue numbers refer to the chain shown, from its start.
Columns and labels:
TGIF1-SIN3A interaction = target: T1, TGIF1-SIN3A interaction (Homo sapiens, UniProt Q96ST3); test: SILAC co-immunoprecipitation-MS proteomics, SIN3A-TGIF1; format: biochemical; settings: 50 μM, 1 h, co-IP MS proteomics
T1 sequence (Q96ST3 1-400): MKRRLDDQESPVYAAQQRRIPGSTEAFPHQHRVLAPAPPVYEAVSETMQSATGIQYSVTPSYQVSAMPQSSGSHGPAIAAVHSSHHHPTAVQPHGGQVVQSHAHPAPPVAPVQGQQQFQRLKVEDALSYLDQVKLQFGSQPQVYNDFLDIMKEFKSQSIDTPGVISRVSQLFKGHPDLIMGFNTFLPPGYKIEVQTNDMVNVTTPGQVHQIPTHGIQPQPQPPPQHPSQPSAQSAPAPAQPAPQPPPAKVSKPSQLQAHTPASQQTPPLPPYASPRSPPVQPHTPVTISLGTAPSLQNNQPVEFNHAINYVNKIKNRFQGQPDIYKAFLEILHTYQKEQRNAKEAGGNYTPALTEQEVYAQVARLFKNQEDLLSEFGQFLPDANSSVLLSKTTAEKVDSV
Outline: (§1)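 HEK293T cells were metabolically labeled with isotopically differentiated amino acids. Heavy cells were transfected with Flag-SIN3A and light cells with Flag-GFP. Cells were lysed and anti-Flag immunoprecipitated. Heavy and light IPs were combined, trypsin-digested and run on LC-MS/MS. SIN3A interactors were proteins enriched >five-fold over GFP. Paired comparisons were WT vs K155W-SIN3A, and DMSO vs test compound (50 μM, 1 h) on WT.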

SIN3A-TGIF2 interaction = target: T2, SIN3A-TGIF2 interaction (Homo sapiens, UniProt Q96ST3); test: co-immunoprecipitation western blot, Flag-SIN3A / Myc-TGIF2; format: biochemical; settings: 50 μM, 1 h
T2 sequence (Q96ST3 1-400): T1 sequence (Q96ST3 1-400)
Outline: (§2)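 Flag-SIN3A (a.a. 1-400, WT or K155 mutants) or Flag-GFP was co-expressed in HEK 293T cells with Myc-TGIF1 or Myc-TGIF2. Lysates were treated with DMSO or test compound (50 μM, 1 h), immunoprecipitated and analysed by anti-Myc western blot. Four biological replicates, mean ± SD. Unpaired Student's t-test, WT + compound vs K155R + compound.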

K155 of SIN3A [1] = target: T3, K155 of SIN3A (Homo sapiens, UniProt Q96ST3); test: gel-based ABPP, blockade of probe labeling of SIN3A; format: binding; settings: read-out: apparent IC50, blockade of probe labeling of K155, lysates of HEK293T cells expressing Flag-SIN3A a.a. 1-400
T3 sequence (Q96ST3 1-400): T1 sequence (Q96ST3 1-400)

SIN3A-TGIF1 interaction = target: T4, SIN3A-TGIF1 interaction (Homo sapiens, UniProt Q96ST3); test: co-immunoprecipitation western blot, Flag-SIN3A / Myc-TGIF1; format: biochemical; settings: 50 μM, 1 h, anti-Myc blotting
T4 sequence (Q96ST3 1-400): T1 sequence (Q96ST3 1-400)
Outline: as §2

[2] = target: T5, SIN3A K155R-TGIF1 interaction (Homo sapiens, UniProt Q96ST3, K155R); test: co-immunoprecipitation western blot, Flag-SIN3A K155R / Myc-TGIF1; format: biochemical; settings: 50 μM, 1 h
T5 sequence (Q96ST3 1-400 K155R): T1 sequence (Q96ST3 1-400) with K155R
Outline: as §2

K155 of SIN3A [3] = target: T6, K155 of SIN3A (Homo sapiens, UniProt Q96ST3); test: competitive isoTOP-ABPP, SIN3A K155; format: binding; settings: 50 μM, human cancer cell proteomes
T6 sequence (Q96ST3 1-1273): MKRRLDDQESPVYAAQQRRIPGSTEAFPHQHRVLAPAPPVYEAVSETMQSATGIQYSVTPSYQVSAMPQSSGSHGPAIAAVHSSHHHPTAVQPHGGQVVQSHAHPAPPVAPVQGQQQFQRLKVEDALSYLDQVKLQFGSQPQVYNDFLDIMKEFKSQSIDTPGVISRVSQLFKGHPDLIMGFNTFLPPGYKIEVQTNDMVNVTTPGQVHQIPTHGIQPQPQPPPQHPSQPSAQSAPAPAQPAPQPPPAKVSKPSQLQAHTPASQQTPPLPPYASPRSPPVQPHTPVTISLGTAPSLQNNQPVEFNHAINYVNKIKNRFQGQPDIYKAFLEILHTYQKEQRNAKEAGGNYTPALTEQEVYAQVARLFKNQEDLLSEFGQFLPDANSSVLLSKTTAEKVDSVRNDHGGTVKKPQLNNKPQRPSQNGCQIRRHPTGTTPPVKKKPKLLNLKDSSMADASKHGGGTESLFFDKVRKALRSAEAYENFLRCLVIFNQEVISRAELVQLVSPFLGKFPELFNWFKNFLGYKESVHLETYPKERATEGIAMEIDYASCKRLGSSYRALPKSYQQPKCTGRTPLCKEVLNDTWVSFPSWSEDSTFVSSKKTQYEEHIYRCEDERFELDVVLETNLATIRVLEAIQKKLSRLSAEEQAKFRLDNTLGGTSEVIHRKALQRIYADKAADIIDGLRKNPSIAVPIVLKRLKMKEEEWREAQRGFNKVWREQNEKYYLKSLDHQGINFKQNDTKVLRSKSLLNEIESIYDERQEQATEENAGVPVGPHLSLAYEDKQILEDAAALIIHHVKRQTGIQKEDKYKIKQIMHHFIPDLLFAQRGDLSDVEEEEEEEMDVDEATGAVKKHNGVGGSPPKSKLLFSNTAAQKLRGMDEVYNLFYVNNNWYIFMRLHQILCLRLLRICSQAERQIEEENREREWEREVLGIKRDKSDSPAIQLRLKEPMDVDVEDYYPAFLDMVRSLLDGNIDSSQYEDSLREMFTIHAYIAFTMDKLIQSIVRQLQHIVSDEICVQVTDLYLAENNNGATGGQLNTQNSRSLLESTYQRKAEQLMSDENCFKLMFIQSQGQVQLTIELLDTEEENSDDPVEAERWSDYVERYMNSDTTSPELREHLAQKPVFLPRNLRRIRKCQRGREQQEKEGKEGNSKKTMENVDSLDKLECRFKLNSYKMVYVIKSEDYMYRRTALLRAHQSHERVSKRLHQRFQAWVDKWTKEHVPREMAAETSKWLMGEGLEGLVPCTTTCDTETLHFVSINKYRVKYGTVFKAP
Outline: (§3)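 Human cancer cell proteomes were pretreated with an amine-reactive electrophilic fragment (50–100 μM) or DMSO, then probe 1 (100 μM). Labeled proteins were CuAAC-conjugated to isotopic TEV-cleavable azide-biotin tags (DMSO heavy, fragment light), combined and analysed by isoTOP-ABPP. R = DMSO/fragment MS1 peak ratio of probe-labeled peptides. R ≥ 4 (≥75% loss of enrichment) defines liganding.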

TGIF2-SIN3A interaction = target: T7, TGIF2-SIN3A interaction (Homo sapiens, UniProt Q96ST3); test: SILAC co-immunoprecipitation-MS proteomics, SIN3A-TGIF2; format: biochemical; settings: 50 μM, 1 h, co-IP MS proteomics
T7 sequence (Q96ST3 1-400): T1 sequence (Q96ST3 1-400)
Outline: as §1

K35 in transthyretin TTR = K35 in transthyretin TTR (Homo sapiens, UniProt P02766); test: competitive isoTOP-ABPP, TTR K35; format: binding; settings: compared with fragments 29 and 30
Outline: as §3

NUDT2 [4] = target: T8, NUDT2 (Homo sapiens, UniProt P50583); test: gel-based ABPP, blockade of probe labeling of NUDT2; format: binding; settings: read-out: apparent IC50, blockade of probe labeling of NUDT2
T8 sequence (P50583 whole entry): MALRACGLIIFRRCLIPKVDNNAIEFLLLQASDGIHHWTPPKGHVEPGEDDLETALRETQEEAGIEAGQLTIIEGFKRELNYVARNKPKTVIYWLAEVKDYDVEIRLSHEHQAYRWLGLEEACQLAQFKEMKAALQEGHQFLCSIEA
Outline: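 Flag-tagged NUDT2 was recombinantly expressed in HEK 293T cells. Samples were treated with test compound, then a lysine-reactive probe, and analysed by gel-based ABPP. Apparent IC50 is from blockade of probe labeling of the liganded lysine.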

K89 of NUDT2 = K89 of NUDT2 (Homo sapiens, UniProt P50583); test: competitive isoTOP-ABPP, NUDT2 K89; format: binding
K89 of NUDT2, sequence (P50583 whole entry): as above
Outline: as §3

NUDT2 [5] = target: T8, NUDT2; test: NUDT2 substrate assay; format: biochemical; settings: compared with gel-based ABPP IC50 of 2 μM

For `O=C(Oc1c(F)c(F)c(F)c(F)c1F)c1cc(C(F)(F)F)cc(C(F)(F)F)c1` [fragment 21], the “effect on TGIF1-SIN3A interaction” value (TGIF1-SIN3A interaction) was “strongly blocked”, the “effect on co-immunoprecipitation of TGIF2 with SIN3A” value (SIN3A-TGIF2 interaction) was “partial blockade” and the IC50 (K155 of SIN3A [1]) was 5 µM. The “effect on co-immunoprecipitation of TGIF1 with SIN3A” value (SIN3A-TGIF1 interaction) was “blocked”, the “effect on SIN3A-TGIF1 interaction with K155R mutant” value [2] was “conferred resistance” and the “R value (DMSO/fragment) for tryptic peptide containing K155” value (K155 of SIN3A [3]) was 20. The “blockade of probe 1 labeling of K155” value (K155 of SIN3A [3]) was > 95% and the “effect on TGIF2-SIN3A interaction” value (TGIF2-SIN3A interaction) was “marginal effect”.
In the case of `O=C(Oc1ccc([N+](=O)[O-])cc1[N+](=O)[O-])c1cc(C(F)(F)F)cc(C(F)(F)F)c1` [fragment 31], the “targeting of K35 of TTR” value (K35 in transthyretin TTR) is reported as “preferentially targeted”.
For `COC(=O)NC(=NC(=O)OCC1c2ccccc2-c2ccccc21)n1cccn1` [fragment 49], the IC50 (NUDT2 [4]) was 2 µM, the “reactivity with K89 of NUDT2” value (K89 of NUDT2) was “preferentially reacting” and the “IC50, inhibition of NUDT2 activity” value (NUDT2 [5]) was “equivalent IC50 value”.

From publication PMC5726523 (Nature chemistry, 2017)
